Data set [1] addresses Prostaglandin F2-alpha receptor (Mus musculus) (UniProt P43117). The data set can be described thus: Allosteric modulator activity at prostaglandin F2alpha receptor in CD-1 mouse myometrial strips assessed as inhibition of PGF2alpha- induced contraction at 1 uM pre-incubated for 20 mins followed by PGF2alpha challenge. In a few lines: (§1)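 Myometrial strips; baseline taken as mean tension of spontaneous contractions at start. Pretreated 20 min with modulator, then PGF2α challenge. Tension rise computed as […], X = PGF2α-induced change in mean tension (g), Y = initial reference response (g). % inhibition = (A-B)/A, A without and B with pretreatment. 5 experiments per group; means ± SEM.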

The target is the same in data set [2]. Nature of the data set: Allosteric modulator activity at prostaglandin F2alpha receptor in CD-1 mouse myometrial strips assessed as inhibition of PGF2alpha- induced contraction at 10 uM pre-incubated for 20 mins followed by PGF2alpha challenge. In a few lines: as §1
Data set [3] is described as follows: Solubility of the compound. It counts as physicochemical.
The test system of data set [4] is Mus musculus. Nature of the data set: Suppression of LPS-induced premature delivery in Timed-pregnant CD-1 mouse assessed as inhibition of LPS-induced myometrial contraction by measuring percentage of animals delivering at 20 mg administered subcutaneously followed by 0.1 mg, ip bolus injection on day 16 prior to LPS challenge and measured on day 17. Type of data set: functional. Further details: scale not given: the % may be the effect or the level left. In a few lines: (§2)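 Pregnant mice given LPS (E. coli endotoxin) intraperitoneally on gestational day 16. Test agent 20 mg/kg/day, started on day 16, before LPS; controls received saline. Delivery scored as percentage of animals delivered at 12, 15–24, 24–48 and 72 h after LPS. Average delivery time after LPS also recorded. 5–6 animals per treated group; n=10 for saline controls.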

In data set [5] the test system is Mus musculus. The data set can be described thus: Suppression of LPS-induced premature delivery in Timed-pregnant CD-1 mouse assessed as inhibition of LPS-induced myometrial contraction at 20 mg administered subcutaneously followed by 0.1 mg, ip bolus injection on day 16 prior to LPS challenge and measured up to day 19. It counts as functional, organism-based. Put shortly:
as §2

In data set [6] the test system is Mus musculus. The data set can be described thus: Suppression of LPS-induced premature delivery in Timed-pregnant CD-1 mouse assessed as inhibition of LPS-induced myometrial contraction by measuring time of delay in labor at 20 mg administered subcutaneously followed by 0.1 mg, ip bolus injection on day 16 prior to LPS challenge (reference value: 12 hrs). It counts as functional. In a few lines: as §2

The values that follow come from ChEMBL document CHEMBL4350956, “Paired Utility of Aza-Amino Acyl Proline and Indolizidinone Amino Acid Residues for Peptide Mimicry: Conception of Prostaglandin F2α Receptor Allosteric Modulators That Delay Preterm Birth” (J Med Chem, 2019).

Calls of active or inactive are those of the source. No cut-off for these calls is given here. Non-standard residues stand in square brackets, D forms with d. Residues, ends and D or L forms follow the SMILES beside them. *: point of attachment. Pro(trans-4-F) = O=C(O)[C@@H]1C[C@@H](F)CN1; Pro(cis-4-F) = O=C(O)[C@@H]1C[C@H](F)CN1; Pro(4R-NH2) = N[C@H]1CN[C@H](C(=O)O)C1; 3Pal = N[C@@H](Cc1cccnc1)C(=O)O; β3hF = N[C@H](CC(=O)O)Cc1ccccc1; PhAc = O=C(Cc1ccccc1)*; azaGly = NNC(=O)O

Chain of Prostaglandin F2-alpha receptor (Mus musculus) (P43117 whole entry): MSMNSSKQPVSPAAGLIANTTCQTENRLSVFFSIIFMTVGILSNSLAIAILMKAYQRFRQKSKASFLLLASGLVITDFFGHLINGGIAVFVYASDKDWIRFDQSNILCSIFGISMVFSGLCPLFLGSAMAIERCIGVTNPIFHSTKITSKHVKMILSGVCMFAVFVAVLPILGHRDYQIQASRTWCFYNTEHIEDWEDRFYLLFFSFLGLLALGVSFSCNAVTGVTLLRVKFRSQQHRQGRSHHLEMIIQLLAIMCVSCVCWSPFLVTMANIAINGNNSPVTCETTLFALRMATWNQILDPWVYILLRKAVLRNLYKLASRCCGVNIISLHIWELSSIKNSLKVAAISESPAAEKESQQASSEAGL

Consider `O=C(O)C[C@H](Cc1ccccc1)NC(=O)[C@H](Cc1cccnc1)NC(=O)[C@@H]1CCC2=CC[C@H](NC(=O)Cc3ccccc3)C(=O)N21`, for which the inhibition result in data set [1] is “inactive”.

Consider `O=C(O)C[C@H](Cc1ccccc1)NC(=O)[C@H](Cc1cccnc1)NC(=O)[C@@H]1CCC2=C(c3ccccc3)C[C@H](NC(=O)Cc3ccccc3)C(=O)N21`, for which the inhibition result in data set [1] and in data set [2] was “Active” in each case.

Turning to `O=C(O)C[C@H](Cc1ccccc1)NC(=O)[C@H](Cc1cccnc1)NC(=O)[C@@H]1C[C@@H](O)CN1C(=O)N(Cc1ccccc1)NC(=O)Cc1ccccc1`, the inhibition entry in data set [1] and in data set [2] was “inactive” throughout.

In the case of `Cc1ccc(CN(NC(=O)Cc2ccccc2)C(=O)N2CCC[C@H]2C(=O)N[C@@H](Cc2cccnc2)C(=O)N[C@H](CC(=O)O)Cc2ccccc2)cc1`, the inhibition entry in data set [1] and in data set [2] was “inactive” each time.

For `O=C(O)C[C@H](Cc1ccccc1)NC(=O)[C@H](Cc1cccnc1)NC(=O)[C@@H]1CCCN1C(=O)N(Cc1cn(-c2ccc(F)cc2)nn1)NC(=O)Cc1ccccc1`, the inhibition result in data set [1] and in data set [2] was “inactive” each time.

`O=C(O)C[C@H](Cc1ccccc1)NC(=O)[C@H](Cc1cccnc1)NC(=O)[C@@H]1C[C@H](F)CN1C(=O)NNC(=O)Cc1ccccc1` (PhAc-[azaGly][Pro(cis-4-F)][3Pal][β3hF]-OH): the inhibition entry in data set [1] and in data set [2] was “Active” each time.

Regarding `O=C(O)C[C@H](Cc1ccccc1)NC(=O)[C@H](Cc1cccnc1)NC(=O)[C@@H]1CCCN1C(=O)N(Cc1c(F)c(F)c(F)c(F)c1F)NC(=O)Cc1ccccc1`, the inhibition result in data set [1] and in data set [2] was “inactive” in each case. Further, the solubility entry in data set [3] was “Insoluble”.

For the molecule `N[C@@H]1C[C@@H](C(=O)N[C@@H](Cc2cccnc2)C(=O)N[C@H](CC(=O)O)Cc2ccccc2)N(C(=O)NNC(=O)Cc2ccccc2)C1` (PhAc-[azaGly][Pro(4R-NH2)][3Pal][β3hF]-OH), the inhibition result in data set [1] and in data set [2] was “Active” each time.

Take `C#CCN(NC(=O)Cc1ccccc1)C(=O)N1C[C@@H](O)C[C@H]1C(=O)N[C@@H](Cc1cccnc1)C(=O)N[C@H](CC(=O)O)Cc1ccccc1`: the inhibition result in data set [1] and in data set [2] was “inactive” each time.

On to `O=C(O)C[C@H](Cc1ccccc1)NC(=O)[C@H](Cc1cccnc1)NC(=O)[C@@H]1C[C@H](O)CN1C(=O)NNC(=O)Cc1ccccc1`, for which the inhibition entry in data set [1] and in data set [2] was “inactive” in each case.

On to `O=C(O)C[C@H](Cc1ccccc1)NC(=O)[C@H](Cc1cccnc1)NC(=O)[C@@H]1CCCN1C(=O)N(Cc1ccc([N+](=O)[O-])cc1)NC(=O)Cc1ccccc1`, for which the inhibition result in data set [1] and in data set [2] was “inactive” throughout.

As to `O=C(O)C[C@H](Cc1ccccc1)NC(=O)[C@H](Cc1cccnc1)NC(=O)[C@@H]1CCCN1C(=O)N(Cc1c[nH]nn1)NC(=O)Cc1ccccc1`, the inhibition entry in data set [1] and in data set [2] was “inactive” each time.

In the case of `O=C(O)C[C@H](Cc1ccccc1)NC(=O)[C@H](Cc1cccnc1)NC(=O)[C@@H]1CCCN1C(=O)NNC(=O)Cc1ccccc1` (PhAc-[azaGly]P[3Pal][β3hF]-OH), in data set [4], the Activity is recorded as less than 20%. The inhibition result in data set [5] is “Active”. Also, the Time in data set [6] was 24 h.

As to `C#CCN(NC(=O)Cc1ccccc1)C(=O)N1C[C@H](F)C[C@H]1C(=O)N[C@@H](Cc1cccnc1)C(=O)N[C@H](CC(=O)O)Cc1ccccc1`, the inhibition entry in data set [1] and in data set [2] was “inactive” in each case.

Take `N[C@H]1C[C@@H](C(=O)N[C@@H](Cc2cccnc2)C(=O)N[C@H](CC(=O)O)Cc2ccccc2)N(C(=O)N(Cc2ccccc2)NC(=O)Cc2ccccc2)C1`: the inhibition entry in data set [1] and in data set [2] was “Active” throughout.

As to `O=C(O)C[C@H](Cc1ccccc1)NC(=O)[C@H](Cc1cccnc1)NC(=O)[C@@H]1C[C@H](O)CN1C(=O)N(Cc1ccccc1)NC(=O)Cc1ccccc1`, the inhibition entry in data set [1] and in data set [2] was “inactive” in each case.

On to `O=C(O)C[C@H](Cc1ccccc1)NC(=O)[C@H](Cc1cccnc1)NC(=O)[C@@H]1C[C@H](O)[C@@H]2CC[C@H](NC(=O)Cc3ccccc3)C(=O)N12`, for which the inhibition entry in data set [1] and in data set [2] was “inactive” each time.

With `O=C(O)C[C@H](Cc1ccccc1)NC(=O)[C@H](Cc1cccnc1)NC(=O)[C@@H]1C[C@@H](O)CN1C(=O)NNC(=O)Cc1ccccc1`, the inhibition entry in data set [1] and in data set [2] was “inactive” each time.

For the molecule `O=C(O)C[C@H](Cc1ccccc1)NC(=O)[C@H](Cc1cccnc1)NC(=O)[C@@H]1CCCN1C(=O)N(Cc1cn(-c2ccc([N+](=O)[O-])cc2)nn1)NC(=O)Cc1ccccc1`, the inhibition entry in data set [1] and in data set [2] was “inactive” each time. For the same molecule, the solubility entry in data set [3] is “Insoluble”.

As to `O=C(O)C[C@H](Cc1ccccc1)NC(=O)[C@H](Cc1cccnc1)NC(=O)[C@@H]1CCCN1C(=O)N(Cc1cn(-c2ccccc2)nn1)NC(=O)Cc1ccccc1`, the inhibition result in data set [1] and in data set [2] was “inactive” in each case.

For `O=C(O)C[C@H](Cc1ccccc1)NC(=O)[C@H](Cc1cccnc1)NC(=O)[C@@H]1C[C@@H](F)CN1C(=O)NNC(=O)Cc1ccccc1` (PhAc-[azaGly][Pro(trans-4-F)][3Pal][β3hF]-OH), the inhibition entry in data set [1] and in data set [2] was “inactive” throughout.

As for `O=C(O)C[C@H](Cc1ccccc1)NC(=O)[C@H](Cc1cccnc1)NC(=O)[C@@H]1C[C@@H](F)CN1C(=O)N(Cc1ccccc1)NC(=O)Cc1ccccc1`, the inhibition entry in data set [1] and in data set [2] was “inactive” throughout.

In the case of `O=C(O)C[C@H](Cc1ccccc1)NC(=O)[C@H](Cc1cccnc1)NC(=O)[C@@H]1C[C@H](F)CN1C(=O)N(Cc1ccccc1)NC(=O)Cc1ccccc1`, the inhibition entry in data set [1] and in data set [2] was “inactive” throughout.

With `Nc1ccc(CC(=O)N[C@H]2CC[C@H]3CC[C@@H](C(=O)N[C@@H](Cc4cccnc4)C(=O)N[C@H](CC(=O)O)Cc4ccccc4)N3C2=O)cc1`, the inhibition entry in data set [1] and in data set [2] was “inactive” throughout.

For `CN(C)CC#CCN(NC(=O)Cc1ccccc1)C(=O)N1CCC[C@H]1C(=O)N[C@@H](Cc1cccnc1)C(=O)N[C@H](CC(=O)O)Cc1ccccc1`, the inhibition result in data set [1] and in data set [2] was “inactive” throughout.

For `N#Cc1ccc(C2=C3CC[C@@H](C(=O)N[C@@H](Cc4cccnc4)C(=O)N[C@H](CC(=O)O)Cc4ccccc4)N3C(=O)[C@@H](NC(=O)Cc3ccccc3)C2)cc1`, the inhibition entry in data set [1] and in data set [2] was “inactive” in each case.

With `Cc1ccc(-n2cc(CN(NC(=O)Cc3ccccc3)C(=O)N3CCC[C@H]3C(=O)N[C@@H](Cc3cccnc3)C(=O)N[C@H](CC(=O)O)Cc3ccccc3)nn2)cc1`, the inhibition result in data set [1] and in data set [2] was “inactive” each time.

As for `O=C(O)C[C@H](Cc1ccccc1)NC(=O)[C@H](Cc1cccnc1)NC(=O)[C@@H]1CCCN1C(=O)N(CC#CCN1CCCCC1)NC(=O)Cc1ccccc1`, the inhibition result in data set [1] and in data set [2] was “inactive” each time.

With `C#CCN(NC(=O)Cc1ccccc1)C(=O)N1C[C@@H](F)C[C@H]1C(=O)N[C@@H](Cc1cccnc1)C(=O)N[C@H](CC(=O)O)Cc1ccccc1`, the inhibition result in data set [1] and in data set [2] was “inactive” throughout.

For the molecule `O=C(O)C[C@H](Cc1ccccc1)NC(=O)[C@H](Cc1cccnc1)NC(=O)[C@@H]1CC[C@H]2CC[C@H](NC(=O)Cc3ccccc3)C(=O)N21`, the inhibition entry in data set [2] is “inactive”.

On to `[N-]=[N+]=Nc1ccc(CC(=O)N[C@H]2CC[C@H]3CC[C@@H](C(=O)N[C@@H](Cc4cccnc4)C(=O)N[C@H](CC(=O)O)Cc4ccccc4)N3C2=O)cc1`, for which the inhibition result in data set [1] and in data set [2] was “inactive” in each case.

As to `COc1ccc(C2=C3CC[C@@H](C(=O)N[C@@H](Cc4cccnc4)C(=O)N[C@H](CC(=O)O)Cc4ccccc4)N3C(=O)[C@@H](NC(=O)Cc3ccccc3)C2)cc1`, the inhibition result in data set [1] and in data set [2] was “inactive” each time.

For the molecule `O=C(O)C[C@H](Cc1ccccc1)NC(=O)[C@H](Cc1cccnc1)NC(=O)[C@@H]1CCCN1C(=O)N(Cc1cn(-c2ccc(I)cc2)nn1)NC(=O)Cc1ccccc1`, the inhibition entry in data set [1] and in data set [2] was “inactive” in each case.

Consider `C#CCN(NC(=O)Cc1ccccc1)C(=O)N1C[C@H](O)C[C@H]1C(=O)N[C@@H](Cc1cccnc1)C(=O)N[C@H](CC(=O)O)Cc1ccccc1`, for which the inhibition result in data set [1] and in data set [2] was “Active” each time.

Turning to `O=C(O)C[C@H](Cc1ccccc1)NC(=O)[C@H](Cc1cccnc1)NC(=O)[C@@H]1C[C@@H](O)[C@H]2CC[C@H](NC(=O)Cc3ccccc3)C(=O)N21`, the inhibition result in data set [1] and in data set [2] was “inactive” in each case.
